Data from ChEMBL document CHEMBL2346560, “Structure and function of a potent lipopolysaccharide-binding antimicrobial and anti-inflammatory peptide” (J Med Chem, 2013).
Converted amounts (≈) assume the structure as drawn. The source made the active and inactive calls. The rule behind the calls is not given here. Bridge positions count the residues as written; N and C are the ends. Peptide text beside a SMILES is read from it.

Columns and labels:
Escherichia coli [1] = assay: Bactericidal activity against Escherichia coli ATCC 25922 at 10 times MIC after 20 mins by colony counting assay (reference value: 79.3 CFU); assay type: functional
Escherichia coli [2] = assay: Antibacterial activity against Escherichia coli 08A852 assessed as plasma membrane rupture after 30 mins by scanning electron microscopic analysis; assay type: functional, organism-based
Method in brief: (§1)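 E. coli (about 2 × 10^7 CFU/mL) was exposed to peptide at 1 × MIC, 37 °C, 30 min, beside an untreated control. Cells were pelleted, fixed in 2.5% buffered glutaraldehyde (4 °C, 2 h), post-fixed in 1% osmium tetroxide (2 h), dehydrated through graded ethanol, frozen in tert-butyl alcohol and vacuum-dried, then imaged by SEM.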

RAW264.7 [3] = assay: Cytotoxicity against mouse RAW264.7 cells at 50 ug/mL after 24 hrs by MTT assay relative to control; assay type: cell-based; conditions: raw264.7, 24 h
Pseudomonas aeruginosa = assay: Antibacterial activity against Pseudomonas aeruginosa ATCC 27853 after 16 hrs by broth dilution method; assay type: functional; conditions: ATCC 27853, 16 h
Method in brief: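 MIC determined by an earlier in-house method. Values are means of three independent experiments, each run in duplicate.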

RAW264.7 [4] = assay: Antiinflammatory activity in mouse RAW264.7 cells assessed as inhibition of LPS-induced TNF alpha production after 24 hrs by ELISA; assay type: functional, cell-based
Method in brief: (§2)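 RAW 264.7 cells (2 × 10^5) were plated and allowed to adhere. They were given peptide (2.5, 5, 10, 20 µg/mL) with or without LPS (E. coli 055:B5, 20 ng/mL) for 24 h. Supernatant TNF-α, IL-6 and MCP-1 were measured by ELISA at A450. Controls were LPS alone and untreated cells. Mean ± SEM of three separate experiments.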

Candida albicans [5] = assay: Antifungal activity against Candida albicans ATCC 2002 treated with water after 16 hrs by broth dilution method; assay type: functional; conditions: ATCC 2002, 16 h
Method in brief: (§3)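 Salt sensitivity of the MIC. Peptide was tested in water, NaCl, CaCl2, MgCl2 or PBS (Na2HPO4-NaH2PO4, pH 7.4), with every salt at 150 mM. Values are means of three independent experiments, each run in duplicate.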

Staphylococcus aureus [6] = assay: Antibacterial activity against Staphylococcus aureus ATCC 2592 treated with NaCl after 16 hrs by broth dilution method; assay type: functional; conditions: ATCC 2592, 16 h; method in brief: as §3
Staphylococcus aureus [7] = assay: Antibacterial activity against ampicillin, benzylpencillin-resistant Staphylococcus aureus 08A875 after 16 hrs by broth dilution method; assay type: functional; conditions: 08A875, 16 h
Method in brief: (§4)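 MIC read-out, reported in µg/mL with µM equivalents. Each value is the mean of three independent experiments, each run in duplicate.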

Escherichia coli [8] = assay: Bactericidal activity against Escherichia coli ATCC 25922 at 5 times MIC after 20 mins by colony counting assay (reference value: 79.3 CFU); assay type: functional
[9] = Toxicity in human RBC assessed as induction of hemolysis after 30 mins; assay type: cell-based; conditions: erythrocyte, 0.5 h
Method in brief: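 Human red blood cells incubated with peptide. Hemoglobin release read as absorbance at 540 nm and expressed against 1% Triton X-100 as positive control.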

RAW264.7 [10] = assay: Antiinflammatory activity in mouse RAW264.7 cells assessed as inhibition of LPS-induced JNK2 expression at 10 to 20 ug/mL preincubated for 1 hr prior to LPS-challenge measured after 3 hrs by Western blotting analysis; assay type: functional, cell-based
Method in brief: (§5)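 RAW 264.7 cells (1 × 10^6/well) were serum-starved in RPMI-1640 for 16 h. They were pretreated with peptide (0, 5, 10, 20 µg/mL) for 1 h, then given LPS (E. coli 055:B5, 0 or 100 ng/mL) for 3 h. Cells were washed in ice-cold PBS, and cytoplasmic or nuclear fractions were blotted for TLR4, JNK, NF-κB p65 and β-actin. Control was LPS alone.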

RAW264.7 [11] = assay: Antiinflammatory activity in mouse RAW264.7 cells assessed as inhibition of LPS-induced IL6 production after 24 hrs by ELISA; assay type: functional, cell-based; method in brief: as §2
Escherichia coli [12] = assay: Antibacterial activity against Escherichia coli ATCC 25922 treated with NaCl after 16 hrs by broth dilution method; assay type: functional; conditions: ATCC 25922, 16 h; method in brief: as §3
Bacillus subtilis [13] = assay: Antibacterial activity against Bacillus subtilis 6633 treated with NaCl after 16 hrs by broth dilution method; assay type: functional; conditions: Bacillus subtilis, 6633, 16 h; method in brief: as §3
Bacillus subtilis [14] = assay: Antibacterial activity against Bacillus subtilis 6633 treated with CaCl2 after 16 hrs by broth dilution method; assay type: functional; conditions: Bacillus subtilis, 6633, 16 h; method in brief: as §3
Candida albicans [15] = assay: Antifungal activity against Candida albicans ATCC 2002 treated with MgCl2 after 16 hrs by broth dilution method; assay type: functional; conditions: ATCC 2002, 16 h; method in brief: as §3
Bacillus subtilis [16] = assay: Antibacterial activity against Bacillus subtilis 6633 treated with MgCl2 after 16 hrs by broth dilution method; assay type: functional; conditions: Bacillus subtilis, 6633, 16 h; method in brief: as §3
RAW264.7 [17] = assay: Antiinflammatory activity in mouse RAW264.7 cells assessed as inhibition of LPS-induced TNF alpha production at 20 ug/mL after 24 hrs by ELISA relative to control; assay type: functional; conditions: RAW264.7, 24 h; method in brief: as §2
Escherichia coli [18] = assay: Bactericidal activity against Escherichia coli ATCC 25922 at MIC after 120 mins by colony counting assay (reference value: 1868.3 CFU); assay type: functional
RAW264.7 [19] = assay: Cytotoxicity against mouse RAW264.7 cells at 200 ug/mL after 24 hrs by MTT assay relative to control; assay type: cell-based; conditions: raw264.7, 24 h
RAW264.7 [20] = assay: Antiinflammatory activity in mouse RAW264.7 cells assessed as inhibition of LPS-induced TLR4 expression at 20 ug/mL preincubated for 1 hr prior to LPS-challenge measured after 3 hrs by Western blotting analysis relative to LPS-treated control; assay type: functional; method in brief: as §5
RAW264.7 [21] = assay: Antiinflammatory activity in mouse RAW264.7 cells assessed as inhibition of LPS-induced MCP1 production at 20 ug/mL after 24 hrs by ELISA relative to control; assay type: functional; conditions: RAW264.7, 24 h; method in brief: as §2
Escherichia coli [22] = assay: Antibacterial activity against Escherichia coli ATCC 25922 assessed as cell swelling after 30 mins by scanning electron microscopic analysis; assay type: functional, organism-based; method in brief: as §1
Escherichia coli [23] = assay: Bactericidal activity against Escherichia coli ATCC 25922 at 10 times MIC after 40 mins by colony counting assay (reference value: 131.7 CFU); assay type: functional
Escherichia coli [24] = assay: Bactericidal activity against Escherichia coli ATCC 25922 at MIC after 60 mins by colony counting assay (reference value: 296 CFU); assay type: functional
Escherichia coli [25] = assay: Antibacterial activity against Escherichia coli ATCC 25922 after 16 hrs by broth dilution method; assay type: functional; conditions: ATCC 25922, 16 h; method in brief: as §4
RAW264.7 [26] = assay: Antiinflammatory activity in mouse RAW264.7 cells assessed as inhibition of LPS-induced NO production at 20 ug/mL after 24 hrs by spectrophotometric analysis relative to control; assay type: functional; conditions: RAW264.7, 24 h
Method in brief: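 RAW 264.7 cells (1 × 10^7) in RPMI-1640 with 10% FBS and penicillin/streptomycin were treated with peptide (2.5, 5, 10, 20 µg/mL) with or without LPS (E. coli 055:B5, 100 ng/mL) for 24 h. Medium nitrite was measured with Griess reagent at A540 against a NaNO2 standard curve. Control was LPS alone. Mean ± SEM of three separate experiments.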

Candida albicans [27] = assay: Antifungal activity against Candida albicans ATCC 2002 treated with PBS after 16 hrs by broth dilution method; assay type: functional; conditions: ATCC 2002, 16 h; method in brief: as §3
Staphylococcus aureus [28] = assay: Antibacterial activity against Staphylococcus aureus ATCC 2592 treated with water after 16 hrs by broth dilution method; assay type: functional; conditions: ATCC 2592, 16 h; method in brief: as §3
Escherichia coli [29] = assay: Bactericidal activity against Escherichia coli ATCC 25922 at 5 times MIC after 40 mins by colony counting assay (reference value: 131.7 CFU); assay type: functional

## CC[C@H](C)[C@H](NC(=O)[C@H](Cc1cnc[nH]1)NC(=O)[C@H](CO)NC(=O)[C@@H](NC(=O)[C@@H](NC(=O)[C@@H](NC(=O)[C@@H](NC(=O)[C@H](CCCNC(=N)N)NC(=O)[C@H](CC(C)C)NC(=O)[C@H](CCCCN)NC(=O)[C@H](CCC(=O)O)NC(=O)[C@H](CCCCN)NC(=O)[C@H](CC(C)C)NC(=O)[C@H](CCCCN)NC(=O)[C@@H]1CSSC[C@H](NC(=O)[C@H](CCCCN)NC(=O)[C@@H](N)CCCNC(=N)N)C(=O)N[C@@H](CC(N)=O)C(=O)N[C@@H](Cc2ccccc2)C(=O)N[C@@H](CC(C)C)C(=O)N1)[C@@H](C)O)C(C)C)[C@@H](C)CC)[C@@H](C)O)C(=O)N[C@@H](CC(=O)O)C(=O)N[C@@H](CCCCN)C(=O)N[C@H](C(=O)N[C@@H](CC(C)C)C(=O)N[C@@H](CCCNC(=N)N)C(=O)N1CCC[C@H]1C(=O)N[C@@H](CCC(N)=O)C(=O)NCC(=O)O)C(C)C (H-RKCNFLCKLKEKLRTVITSHIDKVLRPQG-OH; disulfide 3-7)
Escherichia coli [1]
  CFU: 0
Escherichia coli [2]
  Activity: Active
RAW264.7 [3]
  Activity: 2.7%
Pseudomonas aeruginosa
  MIC: 5.48 µM (≈ 18.8 µg/mL)
RAW264.7 [4]
  inhibition: Dose-dependent effect
Candida albicans [5]
  MIC: 4.69 µg/mL (≈ 1.37 µM)
Staphylococcus aureus [6]
  MIC: 4.69 µg/mL (≈ 1.37 µM)
Staphylococcus aureus [7]
  MIC: 5.48 µM (≈ 18.8 µg/mL)
Escherichia coli [8]
  CFU: 0
[9]
  Activity: Dose-dependent effect
RAW264.7 [10]
  inhibition: Active
RAW264.7 [11]
  inhibition: Dose-dependent effect
Escherichia coli [12]
  MIC: 2.35 µg/mL (≈ 0.686 µM)
Bacillus subtilis [13]
  MIC: 75 µg/mL (≈ 21.9 µM)
Bacillus subtilis [14]
  MIC: 75 µg/mL (≈ 21.9 µM)
Candida albicans [15]
  MIC: 2.35 µg/mL (≈ 0.686 µM)
Bacillus subtilis [16]
  MIC: 75 µg/mL (≈ 21.9 µM)
RAW264.7 [17]
  inhibition at 20 µg/mL: 60%
Escherichia coli [18]
  CFU: 0
RAW264.7 [19]
  Activity: 5.1%
RAW264.7 [20]
  inhibition at 20 µg/mL: 85%
RAW264.7 [21]
  inhibition at 20 µg/mL: 68%
Escherichia coli [22]
  Activity: Active
Escherichia coli [23]
  CFU: 0
Escherichia coli [24]
  CFU: 0
Escherichia coli [25]
  MIC: 1.37 µM (≈ 4.69 µg/mL)
RAW264.7 [26]
  inhibition at 20 µg/mL: 70%
Candida albicans [27]
  MIC: 2.35 µg/mL (≈ 0.686 µM)
Staphylococcus aureus [28]
  MIC: 9.38 µg/mL (≈ 2.74 µM)
Escherichia coli [29]
  CFU: 0
